Screening results as filed in PubChem BioAssay.
Compounds with a hit are over-represented: about 3.5% of the library has one in this group of screens.
MrgX1 PAM – positive allosteric modulators of MrgX1, primary screen, HEK293 cells, Fluo-4 calcium flux | AID 588675, 2011 | FDSS; stronger effect = higher value | Mas-related G-protein coupled receptor member X1 (Homo sapiens), Q96LB2 | hit rate 0.63% among 310,000 | B-score at 10 µM;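 active = plate-corrected calcium response at least 3 library SD above typical, normal starting fluorescence, not activating the receptor alone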;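 also: compound read alongside a low EC10 to EC30 dose of BAM8-22 agonist; peak minus trough fluorescence over baseline measured at the second addition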
Target sequence (Q96LB2 whole entry, looked up): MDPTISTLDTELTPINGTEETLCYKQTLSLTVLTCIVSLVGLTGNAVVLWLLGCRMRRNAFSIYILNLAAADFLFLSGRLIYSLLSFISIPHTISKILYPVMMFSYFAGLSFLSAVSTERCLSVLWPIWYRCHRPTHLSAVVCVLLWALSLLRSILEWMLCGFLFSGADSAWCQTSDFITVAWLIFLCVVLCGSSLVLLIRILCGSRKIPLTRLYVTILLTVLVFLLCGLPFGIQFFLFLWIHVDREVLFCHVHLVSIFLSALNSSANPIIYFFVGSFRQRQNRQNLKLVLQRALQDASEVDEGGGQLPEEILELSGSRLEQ
RGS4 act – RGS4 potentiators or activators, primary screen, cell-based, HEK293 M3R inducible RGS4, calcium flux; carbachol calcium flux Fluo4; stronger effect = lower value; B-score at 10 µM; hit rate 0.92% among 310,000;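 active = B-score of the integrated calcium signal more than 4 SD below the library mean, with starting fluorescence not abnormally high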;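 also: negative B-score means reduced calcium response which marks RGS4 activation or potentiation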
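Also added: carbachol at ECmax as muscarinic agonist stimulus; Assay system: HEK293 cells with stable M3R and inducible RGS4; Timing: overnight RGS4 induction, 30 min dye load 37 °C, 20 min compound RT; Measured by: Fluo4-AM (2 µM) calcium-flux fluorescence, kinetic read.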
MrgX1 ag – agonists of human MrgX1 receptor, primary screen, HEK293 cells, Fluo-4 calcium flux. Mas-related G-protein coupled receptor member X1 (Homo sapiens), Q96LB2. AID 588627, 2011. Fluo-4 calcium fluorescence, agonist mode; stronger effect = higher value. B-score at 10 µM. hit rate 0.44% among 310,000;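 active = calcium response B-score plate-corrected fluorescence ratio at least 3 library SD, with starting fluorescence B-score inside 5 SD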
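Test system: Stable human MrgX1 HEK293 cell line | Schedule: Overnight plating before 1 h dye loading | Read-out basis: Baseline-normalised fluorescence change ratio, B-scored | Detection: Kinetic calcium dye fluorescence, Fluo-4 NW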
RGS4 block – RGS4 inhibitors, primary screen, cell-based, HEK293 M3R inducible RGS4, calcium flux. Fluo-4 calcium flux; stronger effect = higher value; triggered by carbachol at its EC20. B-score at 10 µM. hit rate 0.45% among 310,000. AID 463165, 2010;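 active = B-score, a plate-corrected calcium signal, over three deviations above library mean, with baseline fluorescence within five deviations of library mean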;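 also: RGS4 expression induced by doxycycline in cells with stable M3 receptor; B-score is computed from the integrated fluorescence ratio over baseline after carbachol; higher B-score means a larger calcium signal and so more RGS4 inhibition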
Target sequence (P49798 whole entry, looked up): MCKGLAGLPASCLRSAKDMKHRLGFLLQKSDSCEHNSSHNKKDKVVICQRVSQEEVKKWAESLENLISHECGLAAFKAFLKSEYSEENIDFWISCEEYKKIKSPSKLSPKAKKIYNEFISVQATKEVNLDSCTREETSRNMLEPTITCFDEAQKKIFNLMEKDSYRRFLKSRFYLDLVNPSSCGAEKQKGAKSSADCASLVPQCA
MrgX1 antag – antagonists of human MrgX1 receptor, primary screen, HEK293 cells, Fluo-4 calcium flux | Mas-related G-protein coupled receptor member X1 (Homo sapiens), Q96LB2 | BAM8-22 antagonism; stronger effect = lower value | B-score at 10 µM | hit rate 1.3% among 310,000 | AID 588676, 2011;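 active = calcium-response B-score plate-corrected more than 3 library SD below zero, starting fluorescence within 5 deviations, no agonist response on first addition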;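 also: peak minus trough fluorescence over baseline after final BAM8-22 challenge near maximal dose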
MrgX1 ant reconf – MrgX1 receptor antagonists, duplicate retest, confirmation, HEK293 cells, Fluo-4 calcium flux; shares compounds with MrgX1 antag; BAM8-22 calcium flux; stronger effect = lower value; remaining BAM8-22 calcium response % of control (stronger effect = lower value), % at 10 µM; hit rate 19% among 2,300; AID 602420, 2012;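 active = remaining agonist calcium response no higher than 100% minus 3 SD of agonist-only control wells, with starting fluorescence near control levels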;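 also: agonist BAM8-22 given at a near maximal EC90 to ECmax level; peak minus minimum fluorescence divided by baseline after agonist addition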
HEK293 Ca flux – nonspecific calcium signal in parental HEK293, confirmation, counter-screen for MrgX1 antagonist project, parental HEK293 cells, Fluo-4 calcium flux | shares compounds with MrgX1 antag | Fluo-4 calcium fluorescence, FDSS | fluorescence ratio F(max-min)/F0 at 10 µM | hit rate 2% among 4,000;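 active = duplicate-averaged calcium fluorescence ratio at least three times the standard deviation of buffer wells, a nonspecific response in parental cells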
HEK293 Ca counter – calcium response in parental HEK293 cells, primary screen, counter-screen for MrgX1 allosteric activator project, cell-based, Fluo-4 calcium flux, duplicate | hit rate 0.4% among 4,000 | AID 624114, 2012 | shares compounds with MrgX1 antag | fluorescence ratio F(max-min)/F0 at 10 µM | Fluo-4 fluorescence ratio; stronger effect = higher value;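 active = calcium fluorescence ratio, averaged over duplicates, at least 3 SD of the buffer-well ratio, meaning a nonspecific response in receptor-free cells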;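 also: untransfected parental HEK293 lacking MrgX1 used as counterscreen for MrgX1 allosteric activators; fluorescence change taken during the second addition on a kinetic imager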
HEK293 Ca cntr2 – calcium response in parental HEK293 cells, primary screen, counter-screen for MrgX1 agonist project, cell-based, Fluo-4 calcium flux, duplicate, agonist mode; shares compounds with MrgX1 antag; hit rate 8.7% among 4,000; fluorescence ratio F(max-min)/F0 at 10 µM; Fluo-4 calcium fluorescence (FDSS); stronger effect = higher value; AID 624115, 2012;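 active = calcium fluorescence ratio at least three times the spread of buffer wells, meaning a non-specific response in parental cells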
Hits are given with their value; - = inactive; . = no result shown.

SMILES | MrgX1 PAM | RGS4 act | MrgX1 ag | RGS4 block | MrgX1 antag | MrgX1 ant reconf | HEK293 Ca flux | HEK293 Ca counter | HEK293 Ca cntr2
CCOc1cc(S(=O)(=O)NCc2cccnc2)c(C)cc1C | - | - | - | - | -4.9 | - | - | - | -
O=[N+]([O-])c1cccc(S(=O)(=O)Nc2ccc(-c3ccc(N4CCCC4)nn3)cc2)c1 | - | - | - | - | - | . | . | . | .
Cn1c(SCc2ccc(C#N)cc2)nnc1-c1cccc(Cl)c1 | - | - | - | - | -4.7 | - | - | - | -
Cc1ccccc1-n1ncc2c1CC(C)(C)CC2NC(=O)c1ccncc1 (stereo not given) | - | - | - | - | - | . | . | . | .
COC(=O)c1cc(OC)c(OC)cc1NC(=S)N1CCCCC1 | - | - | - | - | -6.8 | - | - | - | -
COc1ccc(C(=O)N2CCOC2CNC(=O)C(=O)NCc2ccc(F)cc2)cc1 (stereo not given) | - | - | - | - | -5.1 | - | - | - | -
CCC(=O)Nc1nonc1-c1nc2ccccc2n1Cc1ccccc1 | - | - | - | - | - | . | . | . | .
NC1=NC(c2ccccc2Cl)n2c(nc3ccccc32)N1 (stereo not given) | - | - | - | - | -8.6 | - | - | - | -
O=C(O)/C=C/c1cn(-c2ccccc2)nc1-c1cccc([N+](=O)[O-])c1 | - | - | - | - | - | . | . | . | .
CCc1ccc(S(=O)(=O)/N=C2\C=C(NS(=O)(=O)c3ccccc3)C(=O)c3ccccc32)cc1 | . | - | . | - | . | . | . | . | .
Cc1ccc(O)c(NC(=O)c2cc(C)no2)c1 | - | - | - | - | - | . | . | . | .
Cc1nnc(NC(=O)c2ccc(S(=O)(=O)N3CCCCCC3)cc2)o1 | - | - | - | - | -12 | - | - | - | -
COc1cc(Br)cc(/C=N/NC(=O)Cc2ccccc2)c1O | - | - | - | - | - | . | . | . | .
COc1ccc(C2NC(=S)NC(C)=C2C(=O)c2ccccc2)cc1OC (stereo not given) | - | - | - | - | - | . | . | . | .
CCOC(=O)c1nc(C)nc(Sc2n[nH]c(-c3cc(C(F)(F)F)cc(C(F)(F)F)c3)n2)c1C | - | - | - | - | - | . | . | . | .
COC(=O)c1c(NC(=O)CSc2ccccc2N)sc(C)c1C | - | - | - | - | -4.7 | - | - | - | -
Cc1[nH]c2ccc(C(=O)O)cc2c1C | - | - | - | - | -8.6 | - | - | - | -
C=CCn1c(SCCCCCC)nc(O)cc1=O | - | - | - | - | - | . | . | . | .
Cc1ccc(S(=O)(=O)NCCC(=O)N2CCN(S(=O)(=O)c3ccccc3)CC2)cc1C | - | - | - | - | - | . | . | . | .
Cc1cccc(NS(=O)(=O)c2cc(C(=O)OCC(=O)Nc3cc(C)on3)ccc2C)c1 | - | - | - | - | -5 | - | - | - | -
CC(=O)Nc1sc(NC(=O)c2ccco2)nc1-c1cccs1 | - | - | - | - | - | . | . | . | .
CCNC(=S)Nc1cc(OCC)c(NC(=O)c2cccs2)cc1OCC | - | - | - | - | - | . | . | . | .
Cc1ccc(SCc2c(-c3ccccc3)nn(C)c2Cl)cc1 | - | - | - | - | - | . | . | . | .
Cc1ccc(S(=O)(=O)N(CC(=O)NC2CC2)c2ccc(C)c(Cl)c2)cc1 | - | - | - | - | -5 | - | - | - | -
Cc1ccc(S(=O)(=O)NCC(c2ccco2)N2CCc3ccccc3C2)cc1 (stereo not given) | - | - | - | - | -5.1 | - | - | - | -
SMILES | MrgX1 PAM | RGS4 act | MrgX1 ag | RGS4 block | MrgX1 antag | MrgX1 ant reconf | HEK293 Ca flux | HEK293 Ca counter | HEK293 Ca cntr2
COCC(C)n1c(C)cc(C(=O)CSc2nc3ccccc3c(=O)[nH]2)c1C (stereo not given) | - | - | - | - | -7.7 | - | - | - | -
C=C(C)COc1ccc(-c2nc(N)ncc2Oc2ccc(OC)cc2)c(O)c1 | - | - | - | - | -4.6 | - | - | - | -
COc1ccc(-c2noc(CSc3nc(N)c(-c4ccccc4)c(=O)[nH]3)n2)cc1 | - | - | - | - | -7.1 | 75% | - | - | -
Cc1cc(C)c(S(=O)(=O)NC(C)C)c(C)c1-n1cnnn1 | - | - | - | - | - | . | . | . | .
Cc1cc(C)c(C)c(S(=O)(=O)NCCCN2CCCC2=O)c1C | - | - | - | - | -5.4 | - | - | - | -
O=C(NCc1cccs1)c1ccccc1F | - | - | - | - | -6.2 | - | - | - | -
C=CCN1C(=O)c2ccc(C(=O)N3CCN(c4ccccc4OC)CC3)cc2C1=O | - | - | - | - | - | . | . | . | .
O=C(O)COc1ccc(Cl)cc1CO | - | - | - | - | -4.75 | - | - | - | -
CCSc1nnc2ccc(-c3ccco3)nn12 | - | - | - | - | - | . | . | . | .
Cc1[nH]c(=O)nc(SCc2cccc(Cl)c2)c1C#N | - | - | - | - | - | . | . | . | .
CCc1nnc(NC(=O)CSc2nnc(CCc3nc4ccccc4[nH]3)n2C)s1 | - | - | - | - | - | . | . | . | .
Cc1cc(S(=O)(=O)Nc2ccc(C(=O)N3CCN(c4ccccc4O)CC3)cc2)ccc1F | - | - | - | - | -4.7 | 82% | - | - | -
CCOC(=O)N1CCN(C(=O)CNC(=O)c2ccc(Br)cc2)CC1 | - | - | - | - | - | . | . | . | .
COc1cc(C(=O)NCC2CCCN2S(=O)(=O)c2cccs2)cc(OC)c1OC (stereo not given) | - | - | - | - | -7.7 | - | - | - | -
CCOC(=O)c1ccccc1NC(=O)N[C@@H](C)C(=O)OC | - | - | - | - | -4.6 | - | - | - | -
O=C(Nc1ccc2c(c1)OCCO2)c1ccccc1F | - | - | - | - | - | . | . | . | .
C=CCn1c(SCc2cccc(C#N)c2)nnc1-c1ccccc1O | - | - | - | - | -4.6 | - | - | - | -
